Results on 5 compounds are retold here after ChEMBL document CHEMBL3297702, “Improving photodynamic inactivation of bacteria in dentistry: highly effective and fast killing of oral key pathogens with novel tooth-colored type-II photosensitizers” (J Med Chem, 2014).

Structures are written as SMILES.

Data set [1] concerns Leishmania donovani. The data set can be described thus: Leishmanicidal activity against promastigote stage of Leishmania donovani MHOM/SD/00/1S-2D after 2 hrs by MTT assay. The data set is classed as functional, organism-based. On the technique in general: Tetrazolium assays rely on reduction of a dye to a coloured formazan, in cell work by metabolically active cells.
Data set [2] deals with Leishmania infantum. The experiment in a line: Leishmanicidal activity against amastigote stage of Leishmania infantum MCAN/ES/89/IPZ229/1/89 after 2 hrs by MTT assay. In kind it is functional, organism-based. The settings on record: MCAN/ES/89/IPZ229/1/89, 2 h.
Data set [3] is described as follows: Induction of singlet oxygen generation measured over 20 mins by luminescence assay. The data set is classed as physicochemical.
Data set [4] is described as follows: Photobleaching of the compound irradiated with laser energy at 405 nm for 5 mins. In kind it is physicochemical. Also on record: dose or concentration left out as unconfirmed.
The test system of data set [5] is Enterococcus faecalis. The experiment in a line: Toxicity in Enterococcus faecalis ATCC 29212 assessed as reduction of log10 CFU at 1 to 250 uM incubated for 10 secs under dark condition measured after 24 hrs by agar plating method. In kind it is organism-based. The settings on record: in vivo. The method in brief: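 Dark controls. Overnight BHI cultures (EF, SM, AN aerobic; AA anaerobic; 37 °C) were washed into PBS at 10^7–10^8 cells/mL. They were mixed 1:1 with photosensitizer at final 0–250 µM and incubated 10 s, 7.5 min or 15 min, then kept in the dark for 20, 40 or 120 s. Tenfold dilutions were plated: EF on Mueller-Hinton agar, aerobic 24 h; SM on BHI agar, aerobic 48 h; AN on blood agar, aerobic 48 h; AA on BHI agar, anaerobic 48 h; all at 37 °C. CFU were compared with untreated controls; medians of three independent experiments in triplicate.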

Data set [6] can be described thus: Octanol-water partition coefficient, log P of the compound at 1 x 10^-4 mol at room temperature after 10 mins by UV/vis spectroscopic analysis. The data set is classed as physicochemical.
In data set [7] the test system is Enterococcus faecalis. The data set can be described thus: Photodynamic inactivation of Enterococcus faecalis ATCC 29212 assessed as reduction of log10 CFU at 1 uM incubated prior to irradiation with 25 j/cm'2 for 20 secs measured after 24 hrs by agar plating method (reference value: <1 no unit). The data set is classed as functional. The method in brief: (§1)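 E. faecalis ATCC 29212, aerobic overnight BHI culture at 37 °C, was harvested at stationary phase and suspended in PBS at 10^7–10^8 bacteria/mL. It was mixed 1:1 with PS to 0–250 µM final, held 10 s, then illuminated (1260 ± 50 mW/cm2) or kept dark. Dilutions were plated on Mueller-Hinton agar, aerobic 37 °C 24 h, CFU counted. Medians of three independent triplicate experiments, referred to untreated controls.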

Data set [8] concerns Enterococcus faecalis. The experiment in a line: Photodynamic inactivation of Enterococcus faecalis ATCC 29212 assessed as reduction of log10 CFU at 1 uM incubated prior to irradiation with 150 j/cm'2 for 120 secs measured after 24 hrs by agar plating method (reference value: <1 no unit). The data set is classed as functional. The method in brief:
as §1

For data set [9], the system named is Enterococcus faecalis. The data set can be described thus: Photodynamic inactivation of Enterococcus faecalis ATCC 29212 assessed as reduction of log10 CFU at 1 uM incubated prior to irradiation with 50 j/cm'2 for 40 secs measured after 24 hrs by agar plating method (reference value: <1 no unit). The data set is classed as functional. The method in brief: as §1

Data set [10] concerns Enterococcus faecalis. The data set can be described thus: Photodynamic inactivation of Enterococcus faecalis ATCC 29212 assessed as reduction of log10 CFU at 5 uM incubated prior to irradiation with 25 j/cm'2 for 20 secs measured after 24 hrs by agar plating method (reference value: <1 no unit). The data set is classed as functional. The method in brief:
as §1

In data set [11] the test system is Enterococcus faecalis. The data set can be described thus: Photodynamic inactivation of Enterococcus faecalis ATCC 29212 assessed as reduction of log10 CFU at 5 uM incubated prior to irradiation with 50 j/cm'2 for 40 secs measured after 24 hrs by agar plating method (reference value: <1 no unit). The data set is classed as functional. In a few lines:
as §1

The subject of data set [12] is Enterococcus faecalis. The data set can be described thus: Photodynamic inactivation of Enterococcus faecalis ATCC 29212 assessed as reduction of log10 CFU at 5 uM incubated prior to irradiation with 150 j/cm'2 for 120 secs measured after 24 hrs by agar plating method (reference value: <1 no unit). In kind it is functional. In a few lines: as §1
Data set [13] concerns Enterococcus faecalis. The experiment in a line: Photodynamic inactivation of Enterococcus faecalis ATCC 29212 assessed as reduction of log10 CFU at 10 uM incubated prior to irradiation with 25 j/cm'2 for 20 secs measured after 24 hrs by agar plating method (reference value: <1 no unit). In kind it is functional. The method in brief:
as §1

For data set [14], the system named is Enterococcus faecalis. The experiment in a line: Photodynamic inactivation of Enterococcus faecalis ATCC 29212 assessed as reduction of log10 CFU at 10 uM incubated prior to irradiation with 50 j/cm'2 for 40 secs measured after 24 hrs by agar plating method (reference value: <1 no unit). The data set is classed as functional. The method in brief: as §1
The subject of data set [15] is Enterococcus faecalis. The experiment in a line: Photodynamic inactivation of Enterococcus faecalis ATCC 29212 assessed as reduction of log10 CFU at 10 uM incubated prior to irradiation with 150 j/cm'2 for 120 secs measured after 24 hrs by agar plating method (reference value: <1 no unit). The data set is classed as functional. In a few lines: as §1
Data set [16] has as its system Enterococcus faecalis. The data set can be described thus: Photodynamic inactivation of Enterococcus faecalis ATCC 29212 assessed as reduction of log10 CFU at 100 uM incubated prior to irradiation with 25 j/cm'2 for 20 secs measured after 24 hrs by agar plating method (reference value: <1 no unit). In kind it is functional. The method in brief:
as §1

Data set [17] deals with Enterococcus faecalis. The experiment in a line: Photodynamic inactivation of Enterococcus faecalis ATCC 29212 assessed as reduction of log10 CFU at 100 uM incubated prior to irradiation with 50 j/cm'2 for 40 secs measured after 24 hrs by agar plating method (reference value: <1 no unit). The data set is classed as functional. The method in brief: as §1
In data set [18] the test system is Enterococcus faecalis. The data set can be described thus: Photodynamic inactivation of Enterococcus faecalis ATCC 29212 assessed as reduction of log10 CFU at 100 uM incubated prior to irradiation with 150 j/cm'2 for 120 secs measured after 24 hrs by agar plating method (reference value: <1 no unit). In kind it is functional. In a few lines: as §1

The term EC50 denotes the concentration that produces a half-maximal response. Regarding `COC1=Cc2cccc3ccc(-c4ccccc4)c(c23)C1=O`, the EC50 in data set [1] and in [2] was under 60 µg/mL throughout. Further, in data set [3], the outcome was Active. Further, in data set [4], the Stability result is “Unstable”.

Broadly, the logP is the decadic logarithm of the partition coefficient of the neutral form, usually between octanol and water. Turning to `CCCC[N+](C)(C)CC1=Cc2cccc3cccc(c23)C1=O.[Cl-]`, the Activity entry in data set [5] is “Non-toxic”; in data set [3] it was “Active”. Besides, the Stability result in data set [4] is on record as “Unstable”. In [6], this compound showed a lipophilicity (logP) at 10 min of -0.8. For the same compound, the log10cfu in [7] was under 1; in data set [8], under 3; in [9] it was under 1; in data set [10] it was under 1; in data set [11], under 3; in data set [12], 3. In addition, the log10cfu in data set [13] is reported as under 3; in [14] it was under 3; in data set [15], over 6; in data set [16], over 6; in data set [17] it was over 6; in [18], over 6.

For the compound `CC(c1ccccc1)[N+](C)(C)CC1=Cc2cccc3cccc(c23)C1=O.[Cl-]` (stereo unspecified), the Activity entry is “Non-toxic” in [5] and “Active” in [3]. Also, in data set [4], the Stability result is recorded as “Unstable”. This compound also displayed a logP at 10 min in [6] of -0.1. Besides, the log10cfu in [7] is under 1; in data set [8], under 3; in data set [9] it was under 1; in [10], under 3; in data set [11], under 3; in data set [12], over 6. Besides, the log10cfu is under 3 in [13]; under 3 in [14]; over 6 in [15]; over 6 in [16]; over 6 in data set [17]; over 6 in data set [18].

Take `O=C1C(O)=Cc2cccc3ccc(-c4ccccc4)c1c23`: the concentration giving a half-maximal response (EC50) in data set [1] and in data set [2] was under 60 µg/mL each time. Moreover, in data set [3], the result was Active. In addition, the Stability entry in data set [4] is listed as “Unstable”.

`O=C1C(CCl)=Cc2cccc3cccc1c23` returned a log partition coefficient (logP) at 10 min in data set [6] of 1.3.
